SENP8 block-1: SENP8 protease inhibitors, primary screen, biochemical, luminescence | Sentrin-specific protease 8 (Homo sapiens), Q96LD8 | purified SENP8, Z-RLRGG-aminoluciferin cleavage | inhibition, % at 10 µM | hit rate 1.2% among 330,000 | AID 2540, 2010; in the data active = inhibition above about 50%
Target sequence (Q96LD8 whole entry, looked up): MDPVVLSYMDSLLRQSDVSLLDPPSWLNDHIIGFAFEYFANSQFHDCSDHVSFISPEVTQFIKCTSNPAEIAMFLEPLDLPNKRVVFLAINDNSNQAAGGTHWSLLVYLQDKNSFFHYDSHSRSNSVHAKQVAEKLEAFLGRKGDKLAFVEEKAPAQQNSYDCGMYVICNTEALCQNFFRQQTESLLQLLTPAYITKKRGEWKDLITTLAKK
SENP6 inh: SENP6 protease inhibitors, primary screen, biochemical, luminescence, uHTS; hit rate 1.8% among 330,000; Sentrin-specific protease 6 (Homo sapiens), Q9GZR1; inhibition, % at 10 µM; Recombinant SENP6 catalytic domain, aminoluciferin luminescence;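 active = inhibition above about 50% at the single tested dose, limit read from the data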
SENP1 inh: human SENP1 catalytic domain inhibitors, primary screen, biochemical, FRET, uHTS | Sentrin-specific protease 1 (Homo sapiens), Q9P0U3 | recombinant SENP1 catalytic domain, CyPet-SUMO1-YPet FRET cleavage | inhibition, % at 10 µM | hit rate 0.21% among 360,000;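 active = inhibition at least 30% at 10 µM, raw YFP signal under a set limit, fluorescence ratio 0.5 to 1.5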
Target sequence (Q9P0U3 419-644 limits assumed): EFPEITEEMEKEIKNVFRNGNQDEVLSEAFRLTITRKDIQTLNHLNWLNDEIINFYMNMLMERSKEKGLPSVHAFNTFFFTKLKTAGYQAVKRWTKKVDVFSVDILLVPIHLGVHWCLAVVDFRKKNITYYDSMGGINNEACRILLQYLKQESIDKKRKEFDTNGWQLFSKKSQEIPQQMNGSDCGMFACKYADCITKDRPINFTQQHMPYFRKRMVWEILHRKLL
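Assay system: hSENP1 catalytic domain, recombinant. Amount: SENP1 enzyme, 20 pM final. Schedule: 50 min reaction, RT, dark. Technique: FRET, CFP and YFP emission. Control set: no-enzyme wells low, DMSO-plus-enzyme wells high control.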
SENP8 block-2: human SENP8 protease inhibitors, primary screen, biochemical, fluorescence, Nedd8 protein substrate, uHTS; Sentrin-specific protease 8 (Homo sapiens), Q96LD8; recombinant SENP8; inhibition, % at 20 µM; hit rate 0.64% among 360,000; AID 602440, 2012; in the data active = inhibition mostly above about 40%, no sharp cut-off; inactive = mostly below about 27%
SENP7 inh: SENP7 protease inhibitors, primary screen, biochemical, luminescence, uHTS; inhibition, % at 5 µM; hit rate 1.5% among 330,000; AID 434973, 2010; recombinant SENP7, Z-RLRGG-aminoluciferin luminescence, 40 min;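 active = inhibition above about 50% at the single test dose, limit read from the data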
HSP90 refold inh: HSP90 inhibitors, primary screen, cell lysate, luminescence | Rabbit reticulocyte lysate, luciferase refolding luminescence, 3 h | inhibition, % at 5.6 µM | Heat shock protein HSP 90 (rabbit reticulocyte lysate; luciferase refolding) | hit rate 0.91% among 290,000;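 active = inhibition above the screen-wide mean plus 3 SD, computed separately per campaign, cut at about 16% in these data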;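 also: inhibitors lower the luminescence because luciferase stays unfolded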
SENP8 conf: SENP8 protease inhibitors, retest, confirmation, biochemical, luminescence, single concentration | shares compounds with SENP7 inh | Recombinant SENP8, Z-RLRGG-aminoluciferin luminescence, 60 min | inhibition, % at 12.5 µM | hit rate 40% among 6,200;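 active = mean inhibition across replicates above about 50%, limit read from the data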
SENP6 confirm: SENP6 protease inhibitors, confirmation, biochemical, luminescence, single concentration; shares compounds with SENP7 inh; recombinant SENP6, Z-RLRGG-aminoluciferin luminescence; inhibition, % at 12.5 µM; hit rate 58% among 6,200
SENP7 confirm: SENP7 protease inhibitors, retest, confirmation, biochemical, luminescence, single concentration. shares compounds with SENP7 inh. recombinant SENP7, Z-RLRGG-aminoluciferin luminescence, 40 min. inhibition, % at 12.5 µM. hit rate 69% among 6,200. AID 488917, 2010
Casp3 SENP sel: caspase-3 protease inhibitors, confirmation, selectivity assay for SENP inhibitor project, biochemical, single concentration. shares compounds with SENP7 inh. purified caspase-3, Z-DEVD-aminoluciferin luminescence, 60 min. inhibition, % at 12.5 µM. hit rate 60% among 6,200. AID 488918, 2010;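 active = mean inhibition above about 50%, limit read from the data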
Target sequence (P42574 28-227 limits assumed): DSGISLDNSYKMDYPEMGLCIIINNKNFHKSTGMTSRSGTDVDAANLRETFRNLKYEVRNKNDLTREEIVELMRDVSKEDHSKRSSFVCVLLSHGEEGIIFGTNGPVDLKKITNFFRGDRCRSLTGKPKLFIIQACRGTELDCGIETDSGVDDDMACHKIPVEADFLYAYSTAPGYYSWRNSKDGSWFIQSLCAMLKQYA
Luc interf: luminescence interference (SENP counter-screen); shares compounds with SENP7 inh; hit rate 39% among 6,200; Pre-incubated SENP8/Z-RLRGG-aminoluciferin, luciferase luminescence interference; AID 488919; inhibition, % at 12.5 µM;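 active = mean inhibition above about 50% when retested at one dose, limit read from the data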
Each line names hits and unclear results; the compound was inactive in the other large screens (follow-up assays come after a bar, where shown). An excerpt weighted towards active compounds, which were near 2.9% of everything screened.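 The calls were made as follows, unless noted: active = mean inhibition above about 50% in the one-dose retest (limit read from the data); inactive = the rest.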

Cc1ccccc1NC(=O)/C=C/c1cccs1	SENP7 inh 63 | SENP8 conf 52 | SENP6 confirm 51 | SENP7 confirm 86 | Casp3 SENP sel 80 | Luc interf 70
CCCCN(C(=O)NC(=O)Nc1ccccc1OC)S(C)(=O)=O	SENP7 inh 56 | SENP8 conf inactive | SENP6 confirm inactive | SENP7 confirm inactive | Casp3 SENP sel inactive | Luc interf inactive
O=C(NCc1ccccc1)C(c1ccc(-c2ccccc2)cc1)N1CCN(CCN2CCOCC2)CC1 (stereo not given)	none (no result: SENP8 block-1, SENP6 inh, SENP7 inh, HSP90 refold inh)
Nc1nc(Nc2ccc(Cl)cc2)nc(NCCO)c1[N+](=O)[O-]	none
CCOc1ccc2nc(NC(=O)Cc3cccs3)sc2c1	SENP6 inh 64.4 | SENP8 conf 57.3 | SENP6 confirm 54.4 | SENP7 confirm 80.3 | Casp3 SENP sel inactive | Luc interf inactive
Cc1ccsc1/C=C1\Oc2cc(OCC(=O)c3ccccc3)ccc2C1=O	SENP6 inh 60 | SENP8 conf inactive | SENP6 confirm inactive | SENP7 confirm inactive | Casp3 SENP sel inactive | Luc interf inactive
C/C(=N\OC(=O)c1ccc(C)cc1)c1sc(C)nc1C	SENP8 block-1 62, SENP6 inh 79, SENP7 inh 77 | SENP8 conf inactive | SENP6 confirm 73 | SENP7 confirm 92 | Casp3 SENP sel 79 | Luc interf 57
NS(=O)(=O)c1ccc(S(=O)(=O)N2CCN(C3CCCC3)CC2)cc1	none
CCNc1nc(NOC)nc(OCC#N)n1	none
CSc1nc2nc3c(cn2n1)C(=O)CC(c1ccccc1)C3 (stereo not given)	none
Cc1ccnc(NC(=O)c2cccc(NC(=O)c3ccccc3C)c2)c1	none
CCOc1[nH]n(-c2ccccc2)c(=O)c1C=Nc1ccccc1	none
O=C(COC(=O)c1cccs1)c1ccccc1	SENP8 block-1 78.5, SENP6 inh 89.6, SENP7 inh 82.7 | SENP8 conf 78.1 | SENP6 confirm 80.5 | SENP7 confirm 95.9 | Casp3 SENP sel 89.1 | Luc interf 84.1
Cc1ccc(NC(=O)CCC(=O)NNC(=O)Nc2cccc(Cl)c2)c(C)c1	none
COc1ccc(/C=C2\N=C3CCCCCN3C2=O)cc1OC	none
Cc1c(Cl)ccc2sc(NC(=O)c3ccco3)nc12	SENP8 block-1 77.8, SENP6 inh 66.7, SENP7 inh 86.1 | SENP8 conf inactive | SENP6 confirm 85.8 | SENP7 confirm 72.0 | Casp3 SENP sel 54.1 | Luc interf inactive
N=c1oc2ccccc2cc1C(=O)Nc1ccccc1	SENP8 block-1 89, SENP6 inh 86, SENP7 inh 93 | SENP8 conf inactive | SENP6 confirm 56 | SENP7 confirm 78 | Casp3 SENP sel inactive | Luc interf inactive
O=Nc1ccc(NOC(=O)c2ccccc2)cc1	SENP6 inh 87.5 | SENP8 conf inactive | SENP6 confirm inactive | SENP7 confirm 103.0 | Casp3 SENP sel inactive | Luc interf inactive
COC(=O)c1sccc1NC(=O)Cc1ccc(OC)cc1	SENP6 inh 51.3 | SENP8 conf inactive | SENP6 confirm inactive | SENP7 confirm 79.2 | Casp3 SENP sel 62.7 | Luc interf 57.9
O=C(O)CSCC(=O)N(Cc1ccccc1)c1nc(-c2ccccc2)c(-c2ccccc2)s1	none
C/C(=N\NC(=O)CNc1ccccc1)c1ccccc1	none
Cc1cccc(CC2CC(=O)N(c3nc4ccccc4s3)C2=O)c1 (stereo not given)	none
COc1ccccc1-c1nnc(-c2ccc(C)cc2)o1	SENP6 inh 55.5, SENP7 inh 55.2 (no result: HSP90 refold inh) | SENP8 conf 50.5 | SENP6 confirm inactive | SENP7 confirm 74.0 | Casp3 SENP sel 54.1 | Luc interf 55.7
O=C(NCc1ccccc1)C1=C[C@@H](c2ccc(Br)cc2)C[C@@H](OCCCCO)O1	none
COc1cccc(C(=O)NC(=S)Nc2ccc(N(C)C)cc2)c1	SENP6 inh 57 | SENP8 conf inactive | SENP6 confirm 57 | SENP7 confirm 78 | Casp3 SENP sel inactive | Luc interf inactive
COc1ccc(NS(=O)(=O)c2cccc(C(=O)NCC(c3cccs3)N3CCOCC3)c2)cc1 (stereo not given)	none (no result: HSP90 refold inh)
COc1ccc2oc(=O)c(C(=O)Nc3ccccc3C)cc2c1	SENP6 inh 65, SENP7 inh 74 | SENP8 conf inactive | SENP6 confirm inactive | SENP7 confirm inactive | Casp3 SENP sel 50 | Luc interf inactive
Cc1ccc(C)c(NC(=S)c2ccc3ccccc3n2)c1	none
O=c1ccnc(S/C=C/c2ccccc2)[nH]1	SENP8 block-1 71.3, SENP6 inh 82.6 | SENP8 conf 78.1 | SENP6 confirm 73.4 | SENP7 confirm 88.8 | Casp3 SENP sel 87.1 | Luc interf 75.6
Cc1ccc(NCc2nc3ccccc3n2C)cc1	none
N/C(=N\OC(=O)c1ccc(Cl)cc1Cl)c1ccc(Cl)cc1	SENP6 inh 61.7, SENP7 inh 54.2 | SENP8 conf inactive | SENP6 confirm inactive | SENP7 confirm 69.1 | Casp3 SENP sel inactive | Luc interf inactive
COc1ccc(C(=O)COC(=O)c2cccs2)cc1	SENP8 block-1 91.7, SENP6 inh 94.5, SENP7 inh 99.5 (no result: HSP90 refold inh) | SENP8 conf 94.5 | SENP6 confirm 95.2 | SENP7 confirm 101.7 | Casp3 SENP sel 96.1 | Luc interf 92.9
COc1ccccc1NC(=O)NC(=O)N(C(C)C)S(C)(=O)=O	none
COCC1CCN(Cc2nc(-c3cccs3)no2)C1 (stereo not given)	none
O=C(/C(=C(\[O-])c1ccccc1)[n+]1ccc2ccccc2c1)c1ccccc1	none (no result: SENP8 block-1, SENP6 inh, SENP7 inh)

High-throughput results as filed in PubChem.
